This is an account of results in ChEMBL document CHEMBL1140698, “Design, synthesis, and anti-inflammatory properties of orally active 4-(phenylamino)-pyrrolo[2,1-f][1,2,4]triazine p38alpha mitogen-activated protein kinase inhibitors” (J Med Chem, 2008).

The structures appear in SMILES notation.

Data set [1] in a line: AUC (0 to 4 hrs) in rat at 10 mg/kg, po. The class given is ADME, organism-based. Set-up: time < 4 hr, dose 10 mg/kg, route oral. To be noted: plasma. The gist of the method:
(§1)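 Rats given a single oral 10 mg/kg dose in 9/0.5/0.5 water/EtOH/Tween 80. Plasma drug level measured at 0.5 h and AUC0-4h calculated, each as the average of 2 rats.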

Data set [2] is described as follows: Drug level in rat plasma at 10 mg/kg, po after 0.5 hrs. Set-up: dose 10 mg/kg, route oral. The class given is ADME, organism-based. The gist of the method: as §1
In another data set the test system is Caco-2. Briefly: Intrinsic permeability across human Caco-2 cells. The class given is ADME, cell-based.
The nature of data set [3]: Metabolic stability in human liver microsome after 10 mins. It is filed as ADME. As to conditions: liver microsomes, read-out: Stability. The gist of the method: (§2)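 Rat or pooled human (10 donors) liver microsomes at about 1 mg/mL protein, 1 mM NADPH, 56 mM potassium phosphate pH 7.4, compound 3 µM final, 37 °C. Quenched with acetonitrile and parent drug quantified by LC/MS/MS. Percent parent remaining at 10 min, n = 1.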

Data set [4] is described as follows: Metabolic stability in rat liver microsome after 10 mins. The class given is ADME. As to conditions: liver microsomes, read-out: Stability. The gist of the method: as §2
The nature of data set [5]: Bioavailability in mouse at 10 mg/kg, po. The class given is ADME, organism-based. As to conditions: in vivo. In outline:
(§3)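 Mice dosed at 5 mg/kg i.v. or 10 mg/kg p.o., 3 mice per group. Values given as average ± SEM.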

The nature of data set [6]: Cmax in mouse at 5 mg/kg, iv or 10 mg/kg, po. It is filed as ADME, organism-based. As to conditions: in vivo. In outline: as §3
Data set [7] is described as follows: Tmax in mouse at 5 mg/kg, iv or 10 mg/kg, po. It is filed as ADME, organism-based. To be noted: in vivo. The gist of the method:
as §3

Data set [8] in a line: Half life in mouse at 5 mg/kg, iv or 10 mg/kg, po. It is filed as ADME, organism-based. As to conditions: in vivo. In outline: as §3
Data set [9] in a line: Mean residence time in mouse at 5 mg/kg, iv or 10 mg/kg, po. It is filed as ADME, organism-based. As to conditions: in vivo. In outline:
as §3

Data set [10] is described as follows: Clearance in mouse at 5 mg/kg, iv or 10 mg/kg, po. The class given is ADME, organism-based. To be noted: in vivo. In outline: as §3
Data set [11] is described as follows: Volume of distribution at steady state in mouse 5 mg/kg, iv or 10 mg/kg, po. The class given is ADME, organism-based. As to conditions: in vivo, read-out: Vdss. The gist of the method: as §3
The nature of data set [12]: AUC (0 to 8 hrs) in mouse 5 mg/kg, iv or 10 mg/kg, po. It is filed as ADME, organism-based. As to conditions: plasma. The gist of the method: as §3

Turning to `CONC(=O)c1ccc(C)c(Nc2ncnn3cc(C(=O)NC(C)C)c(C)c23)c1`, the AUC(0-t) at 4 h in data set [1] came to 3.7 µM·h. In [2], this compound registered a concentration at 0.5 h of 3.8 µM.
Turning to `CCCNC(=O)c1cn2ncnc(Nc3cc(C(=O)NOC)ccc3C)c2c1C`, the apparent permeability coefficient (Papp) in the data set on Caco-2 came to 5.8 ×10⁻⁶ cm/s. Also, the remaining at 10 min came out at 83% in [3] and 82% in data set [4]. The compound further had an exposure AUC(0-t) at 4 h in data set [1] of 2.1 µM·h. Further, the concentration at 0.5 h in [2] is 6.6 µM. This compound also displayed a bioavailability in [5] of 97%. This compound gave a Cmax in data set [6] of 18 µM. Moreover, the Tmax in [7] is 0.25 h. In addition, the half-life in data set [8] was 2.5 h. In data set [9], the MRT is 1 h. The same compound came in with a clearance in [10] of 28 mL/min/kg. The Vd in [11] amounted to 1.6 L/kg. In [12], the AUC(0-t) is 13 µM·h.
For `CC[C@H](C)NC(=O)c1cn2ncnc(Nc3cc(C(=O)NOC)ccc3C)c2c1C`, the remaining at 10 min was 62% in [3] and 96% in [4]. The compound further yielded an exposure AUC(0-t) at 4 h in [1] of 9.2 µM·h. Besides, the concentration at 0.5 h in [2] turned out to be 4.3 µM.
As for `CCCNC(=O)c1cn2ncnc(Nc3cc(NC(=O)OCC)ccc3C)c2c1C`, the AUC(0-t) at 4 h in data set [1] turned out to be 0.7 µM·h. Further, the concentration at 0.5 h in [2] is 0.4 µM.
On to `CONC(=O)c1ccc(C)c(Nc2ncnn3cc(C(=O)N[C@@H](C)c4ccccc4)c(C)c23)c1`, for which, in the data set with Caco-2, the apparent permeability coefficient (Papp) was 13.1 ×10⁻⁶ cm/s. For the same compound, the remaining at 10 min amounted to 72% in [3] and 90% in data set [4]. The same compound came in with an AUC(0-t) at 4 h in data set [1] of 2.1 µM·h. This compound also gave a concentration at 0.5 h in data set [2] of 2.1 µM. Further, in data set [5], the bioavailability is 34%. In addition, the maximum concentration (Cmax) in data set [6] was 3.7 µM. Further, in data set [7], the time to peak (Tmax) was 0.5 h. Further, the half-life in data set [8] was 1.2 h. In addition, the mean residence time MRT in data set [9] came out at 0.8 h. The compound also showed a clearance in data set [10] of 31 mL/min/kg. In data set [11], the Vd was determined as 1.5 L/kg. The same compound came in with an area under the curve AUC(0-t) in [12] of 3.8 µM·h.
For the compound `CCNC(=O)c1cn2ncnc(Nc3cc(C(=O)NOC)ccc3C)c2c1C`, in the data set with Caco-2, the Papp was determined as 2 ×10⁻⁶ cm/s. Moreover, the remaining at 10 min is 69% in [3] and 100% in data set [4]. The same compound returned an AUC(0-t) at 4 h in data set [1] of 0.7 µM·h. In data set [2], this compound displayed a concentration at 0.5 h of 0.8 µM. For the same compound, in data set [5], the bioavailability was found to be 79%. Also, in data set [6], the Cmax is 3.1 µM. Also, the time of peak concentration (Tmax) in [7] turned out to be 0.25 h. In [8], this compound gave a half-life of 2.2 h. Further, the MRT in data set [9] came out at 1.4 h. Also, the clearance in [10] is 93 mL/min/kg. Besides, the Vd in data set [11] is 7.6 L/kg. The compound also returned an AUC(0-t) in [12] of 3.6 µM·h.
For the compound `CONC(=O)c1ccc(C)c(Nc2ncnn3cc(C(=O)NCc4ccccn4)c(C)c23)c1`, in data set [1], the exposure AUC(0-t) at 4 h amounted to 2.8 µM·h. Moreover, in data set [2], the concentration at 0.5 h came out at 3.4 µM.
